# Compound activity from PubChem.
# Yeast life ext = yeast lifespan extension. S. cerevisiae growth with nicotinamide, OD615; deaD strain in restrictive glucose medium. inhibition of the nicotinamide effect, % at 10 µM. 130,000 compounds, 0.68% hits. AID 775;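 active means inhibition above a set limit, placed 3 SD over the median of all compounds, cut at about 26% in these data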;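 further: 0% = nicotinamide-treated wells and 100% = cells grown without nicotinamide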
#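 System: DeaD-strain S. cerevisiae / Buffer or medium: CSMM-D, restrictive glucose (dextrose) synthetic minimal medium / Probe or stimulus: nicotinamide, 1.5 mM, co-present with compound / Compound: one concentration, 10 µM, DMSO 0.25% / Incubation: 48 h compound exposure at 30 °C, humidified / Technique: optical density (absorbance) at 615 nm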
# SDO1 yeast rescue = compounds rescuing growth of sdo1-depleted yeast, bone marrow failure model; z-score at 10 µM; S. cerevisiae sdo1-depleted JHY4D growth rescue, OD600 30 h; active compounds read high; pdr5 snq2 efflux-pump mutant strain; AID 817; 140,000 compounds, 0.21% hits;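 active means z-score above 3 at both the 24 hr and the 30 hr optical density reads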;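 further: z-score against mean and SD of all compound wells on the same plate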
# BB579 growth dn = yeast BB579 growth reduction in restrictive medium; inhibition, % at 10 µM; AID 804; S. cerevisiae BB579 growth, OD615, 48 h; 140,000 compounds, 0.51% hits;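 active means inhibition above a set limit, 3 SD over the mean compound inhibition, cut at about 44% in these data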
#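 System: Saccharomyces cerevisiae DeaD strain BB579, replicative lifespan model yeast | Buffer or medium: Restrictive glucose-based CSMM-D medium | Times: 4 h preincubation and 48 h exposure at 30 °C | Detection: OD615 turbidity measurement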
# RAM network inh = blocks the yeast RAM network | S. cerevisiae dse1pr::URA3 reporter, 5-FOA growth OD615, 2 d; analog-sensitive cbk1-as2 kinase mutant strain | 190,000 compounds, 1.8% hits | AID 868 | inhibition, % at 50 µM;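 active means inhibition above a set limit, 3 SD over mean compound inhibition, cut at about 8.4% in these data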;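 further: 0% = DMSO-only wells with no growth and 100% = 10 µM 1-NA-PP1 full growth; inhibition rescues growth on 5-FOA so higher OD means more RAM inhibition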
# Numbers without * were called inactive; x = not tested or not shown. This is a sample that favours compounds with a hit; in the whole collection about 2.7% have one here.
SMILES,Yeast life ext,SDO1 yeast rescue,BB579 growth dn,RAM network inh
CCOC(=O)c1ccc(N=C2SC(C(=O)NCCc3ccccc3)CC(=O)N2C)cc1 (stereo not drawn),x,x,x,9.5*
Cc1ccc2c(c1)-c1ncc(C(=O)c3cc(Br)ccc3O)cc1CO2,x,x,x,8.4
COCCNC(=O)CSc1nc(-c2ccc(OC)c(OC)c2)cc(C(F)(F)F)n1,-2.4,1,-4.3,0.4
Cc1ccc(C(=O)NCC(=O)OCC(=O)NCCc2ccccc2)s1,x,x,x,0.9
CCn1c(SCC(=O)NC(C)c2ccccc2)nc2ccccc21 (stereo not drawn),-7.0,0.18,-22.0,0.3
COc1ccccc1NC(=O)Cc1csc(NC(=O)c2ccccc2)n1,x,x,x,9.2*
CCN(Cc1ccccc1)C(=O)c1ccc(CNS(=O)(=O)c2ccc(C)cc2)cc1,8.8,-1.42,-27.3,10.9*
O=C(COC(=O)c1ccc(CNS(=O)(=O)c2ccc(F)c(Cl)c2)cc1)NCC1CCCCC1,5.0,-0.56,-40.3,9.0*
COC(=O)c1ccc(N)nc1,x,x,x,-0.6
CC(C)(C)c1nc(SCC(=O)c2ccccc2)c2ccccc2n1,x,x,x,9.4*
CCOc1ccc(-c2nc(C#N)c(NC3CC3)o2)cc1,-25.1,-0.75,16.2,3.2
COc1ccc(Nc2nnc(SCC(=O)Nc3ccc4[nH]c(=O)[nH]c4c3)s2)cc1,x,x,x,10*
Cc1noc(C)c1COC(=O)CCN1c2ccccc2Sc2ccccc21,2.7,0.13,-24.5,10.4*
Cc1c(NN=C(C#N)C#N)c(=O)n(-c2ccccc2)n1C,x,x,x,1.0
COc1cccc(Oc2cn[nH]c2-c2ccc(OC)cc2O)c1,-21.8,-2.45,-21.1,-2.1
CCc1cc(=O)oc2cc(OCC(=O)O)c(Cl)cc12,-15.1,0.72,-27.0,1.6
CC1CCCC(C)N1/N=C/c1cc(Br)c(O)c(Br)c1 (stereo not drawn),3.9,0.32,3.9,-0.6
CCOc1cccc(NC(=O)CSc2nc(C)c3c(c2C#N)CCCC3)c1,-13.1,0.14,-13.8,5.3
Cc1ccc(NC(=O)CCn2nc([N+](=O)[O-])cc2C)nc1,27.1*,1.45,-11.8,-0.3
O=C(OCn1ncc(Br)c(Br)c1=O)c1ccccc1Cl,23.0,-2.19,72.8*,2.0
CCc1ccc2c(c1)C1(NN=C(c3cccc4ccccc34)S1)C(=O)N2 (stereo not drawn),x,-0.7,66.0*,0.4
Cc1oc(-c2ccccc2)cc1C(=O)Nc1cccc(/C=C\C(=O)O)c1,x,x,x,8.5*
COC(=O)c1cc(=O)n(-c2ccccc2)c(=Nc2ccccc2)s1,32.9*,-1.78,-32.0,-0.9
[2H]c1c([2H])c([2H])c(C(=O)c2sc(N3CCCCCC3)nc2-c2ccccc2)c([2H])c1[2H],3.7,-1.18,-12.2,8.8*
COc1ccc(-c2csc(CCn3nc(C)cc3C)n2)cc1,x,x,x,-1.1
SMILES,Yeast life ext,SDO1 yeast rescue,BB579 growth dn,RAM network inh
OC(CNCCc1ccc(C(F)(F)F)cc1)COc1ccc2ccccc2c1 (stereo not drawn),-10.0,-2,62.6*,-0.4
O=S(=O)(c1ccc(F)cc1)c1nc(-c2ccc(F)cc2)oc1NCCN1CCOCC1,-7.4,-0.84,-19.6,-1.6
CCC(CC)C(=O)Nc1ccccc1-n1cccc1,-6.7,2.03,-15.3,1.7
N#CCCn1nc(-c2ccc(Br)cc2)cc1Nc1ccccc1NC(=O)C(F)(F)F,2.3,-0.58,-38.0,10.1*
O=C(Nc1ccc(O)cc1)C1CCCO1 (stereo not drawn),52.5*,0.01,-10.4,0.9
CCSc1ccccc1C(=O)n1nnc2ccccc21,60.2*,0.59,-49.8,0.3
CCCOP(=O)(OCCC)C(Nc1ccc(C(C)C)cc1)c1ccc([N+](=O)[O-])cc1 (stereo not drawn),-3.3,-0.51,-36.2,9.4*
O=C1c2ccccc2C(=O)N1c1ncc(Cc2ccc(Cl)cc2)s1,47.1*,-0.28,-1.8,4.8
Cc1[nH]n(-c2ncc(-c3ccc(Cl)cc3)s2)c(=O)c1C(c1ccc(Cl)cc1)C(C#N)C#N (stereo not drawn),7.8,-0.91,-9.1,8.6*
COC(=O)Cn1c(=NC(=O)c2cc(-c3cccs3)nc3ccccc23)sc2cc(S(N)(=O)=O)ccc21,3.4,0.66,-35.1,6.9
CC(=O)N1CCN(c2ccc(NC(=S)NC(=O)COc3ccc(C(C)(C)C)cc3)cc2)CC1,2.8,-0.42,-12.6,3.8
O=C(Nc1nccs1)c1ccc2c(=O)n3c(nc2c1)CCCCC3,50.8*,-1.68,-33.7,-1.5
